The source of these data is ChEMBL document CHEMBL1123530, “Adriamycin analogues. Preparation and biological evaluation of some thio ester analogues of adriamycin and N-(trifluoroacetyl)adriamycin 14-valerate” (J Med Chem, 1986).

The subject of data set [1] is CCRF-CEM. As to the kind of experiment: In vitro growth-inhibition assay utilizing CCRF-CEM cells, a lymphoblastic leukemic line of human origin. In kind it is functional. The settings on record: read-out: ID50 (the source's name). The method in brief:
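Human CCRF-CEM lymphoblastic leukemia cells in continuous suspension culture, exposed continuously to drug for 48 h. ID₅₀ is the concentration giving 50% reduction in growth versus untreated control cultures.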

A short description of data set [2]: Time for esterases in unfractionated mouse serum to reduce the concentration due to thio ester deacylation. The data set is classed as ADME. In outline: (§1)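 Drug incubated at 37 °C in pH 7.0 carbonate buffer containing 1% unfractionated mouse serum, pooled from 10 animals and stored at -70 °C. Loss of parent compound followed by HPLC; T1/2 is time for the initial concentration to fall by 50% through thio ester deacylation.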

Data set [3] relates to P388. As to the kind of experiment: (§2) Compound was evaluated in vivo for antitumor activity utilizing the murine P388 leukemia system in B6D2F1 male mice. In kind it is functional, Mus musculus. In outline:
(§3)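 B6D2F1 male mice were inoculated ip on day 0 with 10⁶ P388 leukemia cells. Drug was given ip once daily on days 1–4, broadly following standard NCI protocols. Activity was read as percent increase in life span relative to untreated controls, reported at the highest nontoxic dose. The experiment was terminated on day 60.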

In data set [4] the test system is Nucleic Acid. As to the kind of experiment: (§4) Compound was tested in vitro for ability to bind with double helical calf thymus DNA was determined spectrophotometrically at 480 nmby spectral shift method and the value expressed as the ratio A/Ao. In kind it is nucleic-acid assay. The settings on record: Bos taurus. In outline:
(§5)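 Calf thymus double-helical DNA in pH 7.0 Tris buffer, drug/DNA molar ratio 0.1. Absorbance at 480 nm measured for drug alone (A₀) and after mixing with DNA (A), reported as A/A₀ (spectral shift method).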

Data set [5] concerns Mus musculus. The data set is described as §2. In kind it is functional. In outline:
as §3

Data set [6] is described as follows: T 1/2 value indicates the time required for the initial concentration of compound to be reduced by 50%,. The data set is classed as ADME. In outline: as §1
Data set [7] can be described thus: as §4. The method in brief:
as §5

A short description of data set [8]: Time for esterases in unfractionated mouse serum to reduce the concentration due to thio ester deacylation; 10 % hydrolysis at 60 mins. In kind it is ADME. In outline:
as §1

Data set [9] concerns Mus musculus. As to the kind of experiment: Compound was evaluated in vivo for antitumor activity utilizing the murine P388 leukemia system in B6D2F1 male mice; Curative. The data set is classed as functional, organism-based. The method in brief: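 Murine P388 leukemia in B6D2F1 male mice; 10⁶ tumor cells inoculated ip on day 0; drug given ip once daily on days 1–4, largely per standard NCI protocols. Outcome is percent increase in life span versus untreated controls, at highest nontoxic dose; experiment ended day 60.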

For the compound `CCCCC(=O)SCC(=O)[C@]1(O)Cc2c(O)c3c(c(O)c2[C@@H](OC2CC(NC(=O)C(F)(F)F)C(O)C(C)O2)C1)C(=O)c1c(OC)cccc1C3=O` (stereo partly specified), the IC50 in data set [1] was more than 5 µM. In [2], this compound showed a half-life of 22 min.

`CCC(=O)SCC(=O)[C@]1(O)Cc2c(O)c3c(c(O)c2[C@@H](OC2CC(N)C(O)C(C)O2)C1)C(=O)c1c(OC)cccc1C3=O` (stereo partly specified): the IC50 in [1] is 0.72 µM. Besides, the Optimal dose in data set [3] was found to be 20 mg/kg. Further, the Ratio in [4] came out at 0.61. Further, in data set [5], the ILS was determined as 80%. The half-life in data set [2] is 5 min.

With `CCC(=O)SCC(=O)[C@]1(O)Cc2c(O)c3c(c(O)c2[C@@H](OC2CC(NC(=O)C(F)(F)F)C(O)C(C)O2)C1)C(=O)c1c(OC)cccc1C3=O` (stereo partly specified), in [6], the half-life was determined as 80 min. Besides, the Ratio in data set [7] came out at 0.99. The IC50 in [1] was 2.8 µM.

On to `CCCCC(=O)SCC(=O)[C@]1(O)Cc2c(O)c3c(c(O)c2[C@@H](OC2CC(N)C(O)C(C)O2)C1)C(=O)c1c(OC)cccc1C3=O` (stereo partly specified), for which the IC50 in [1] is 0.45 µM. This compound also displayed an Optimal dose in data set [3] of 10 mg/kg. In [4], the Ratio came to 0.65. The compound further returned an ILS in data set [5] of 130%. Moreover, in [2], the half-life turned out to be 8 min.

For the compound `COc1cccc2c1C(=O)c1c(O)c3c(c(O)c1C2=O)C[C@@](O)(C(=O)CO)C[C@@H]3O[C@H]1C[C@H](N)[C@H](O)[C@H](C)O1` [DOXORUBICIN], the IC50 in data set [1] was 0.06 µM. This compound also displayed an Optimal dose in data set [3] of 3 mg/kg. The Ratio in data set [4] came out at 0.96. The compound also returned an ILS in data set [5] of 157%.

Regarding `COc1cccc2c1C(=O)c1c(O)c3c(c(O)c1C2=O)C[C@@](O)(C(=O)CSC(=O)c1ccccc1)C[C@@H]3OC1CC(N)C(O)C(C)O1` (stereo partly specified), the IC50 in data set [1] was 2.3 µM. Besides, in data set [3], the Optimal dose was 10 mg/kg. For the same compound, the Ratio in [4] was 0.65. This compound displayed an ILS in data set [5] of 140%. The half-life in data set [2] was 8 min.

For the compound `COc1cccc2c1C(=O)c1c(O)c3c(c(O)c1C2=O)C[C@@](O)(C(=O)CSC(=O)c1ccccc1)C[C@@H]3OC1CC(NC(=O)C(F)(F)F)C(O)C(C)O1` (stereo partly specified), the IC50 in data set [1] is 3.8 µM. Further, the Ratio in [4] is 0.98. Further, the half-life in data set [8] is more than 60 min.

On to `COc1cccc2c1C(=O)c1c(O)c3c(c(O)c1C2=O)C[C@@](O)(C(=O)CSC(C)=O)C[C@@H]3OC1CC(N)C(O)C(C)O1` (stereo partly specified), for which, in data set [1], the IC50 was determined as 0.9 µM. Besides, the Optimal dose in [3] was 25 mg/kg. Besides, the Ratio in [4] is 0.61. Also, the ILS in data set [5] is 220%. In data set [2], the half-life is 6 min.

Take `CCCC(=O)SCC(=O)[C@]1(O)Cc2c(O)c3c(c(O)c2[C@@H](OC2CC(N)C(O)C(C)O2)C1)C(=O)c1c(OC)cccc1C3=O` (stereo partly specified): in [1], the IC50 stood at 0.56 µM. This compound came in with an Optimal dose in [3] of 10 mg/kg. The Ratio in data set [4] was found to be 0.63. Moreover, in data set [5], the ILS is on record as 90%. Also, the half-life in data set [2] stood at 10 min.

Turning to `COc1cccc2c1C(=O)c1c(O)c3c(c(O)c1C2=O)C[C@@](O)(C(=O)CSC(C)=O)C[C@@H]3OC1CC(NC(=O)C(F)(F)F)C(O)C(C)O1` (stereo partly specified), the IC50 in data set [1] is more than 5 µM. Also, the half-life in data set [2] is 18 min.

`CCCC(=O)SCC(=O)[C@]1(O)Cc2c(O)c3c(c(O)c2[C@@H](OC2CC(NC(=O)C(F)(F)F)C(O)C(C)O2)C1)C(=O)c1c(OC)cccc1C3=O` (stereo partly specified): in [1], the IC50 was more than 5 µM. The compound also yielded a half-life in data set [2] of 42 min.

On to `CCCCC(=O)OCC(=O)[C@]1(O)Cc2c(O)c3c(c(O)c2[C@@H](OC2CC(NC(=O)C(F)(F)F)C(O)C(C)O2)C1)C(=O)c1c(OC)cccc1C3=O` (stereo partly specified), for which the IC50 in data set [1] turned out to be 0.24 µM. Besides, the Optimal dose in [3] is 50 mg/kg. Further, in data set [4], the Ratio was determined as 0.6. Further, in data set [9], the ILS result was “Curative”. The compound further showed a half-life in data set [2] of 10 min.

The term half-life denotes the time needed for the level to fall by half in the phase considered. Low readings indicate rapid decline, high ones slow decline. As a reminder, the ILS is the gain in survival time of treated over control animals, in per cent. The low end stands for a small benefit in survival, the high end for a large benefit in survival.
